Source: PubChem BioAssay (several laboratories)
TRPC6 inh: blocks the mouse TRPC6 cation channel; Q61143; HEK293-TRPC6, membrane potential dye, ACh-evoked depolarization; active compounds read low; B-score at 10 µM; 1.1% of 310,000 active; AID 2553;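 active means B-score under library mean minus 3 SD, initial fluorescence not abnormally high, positive integrated signal ratio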;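 further: B-score derived from integrated fluorescence ratio over the kinetic read; more negative B-score means stronger inhibition of depolarization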
TRPC4 PAM: allosterically enhances the mouse TRPC4 cation channel; 0.42% of 310,000 active; AID 2227; Q9QUQ5; HEK293 TRPC4beta/mu-opioid, DAMGO EC20, Fluo-4 Ca2+ flux; active compounds read high; B-score at 10 µM;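 active means B-score of calcium response area above 5 SD of library B-scores, with initial fluorescence ratio within 5 SD of library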;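 further: B-score of integrated fluorescence ratio over time as area under calcium response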
TRPC4 block: blocks the mouse TRPC4 cation channel; 0.39% of 300,000 active; B-score at 10 µM; HEK293 TRPC4beta/mu-opioid, DAMGO-evoked Fluo4 calcium flux; active compounds read low;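 active means B-score over 3 SD under the library average, no early fluorescence shift, positive overall ratio signal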
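Assay system: HEK293 cells with stable TRPC4beta plus mu-opioid receptor expression; Probe or stimulus: DAMGO in two steps, submaximal then maximal; Dosing: single-point compound dosing; Measured by: Fluo4 calcium-dye fluorescence, kinetic read; Read-out basis: B score from integrated Fluo4 fluorescence ratio.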
Yeast superoxide: lowers age-related superoxide in aged yeast cells | superoxide response (% of plate mean), % at 10 µM | S. cerevisiae aged cells, superoxide DHE fluorescence; active compounds read low | 0.18% of 330,000 active | AID 2690;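 active means superoxide response under a set limit, about three screen SD below normal, cut at about 65% in these data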;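 further: yeast aged for seven days with compound at 30 °C before DHE staining; 100% = average MFI of all compound-treated wells on the plate with controls excluded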
TRPC6 activator: mouse TRPC6 channel activation | Q61143 | HEK293-TRPC6 membrane potential dye fluorescence; active compounds read high | B-score at 10 µM | 0.13% of 310,000 active | AID 2550;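 active means B-score of the integrated fluorescence ratio above library mean plus 3 SD, and starting fluorescence ratio within library mean plus 5 SD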;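 further: higher score means more depolarization so channel activation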
TRPC4 agonist: activators of mouse TRPC4 channel | Q9QUQ5 | HEK293 TRPC4beta/mu-opioid, Fluo4 calcium fluorescence; active compounds read high | B-score at 10 µM | 0.49% of 310,000 active | AID 2237;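 active means B-score above 5 SD of library B-scores, and initial fluorescence ratio not above library mean plus 5 SD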;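 further: positive B-score marks a calcium rise read as TRPC4 activation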
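Assay system: HEK293 stable line with TRPC4beta plus mu-opioid receptor; schedule: 45 min room-temperature Fluo4 loading, 110 s read; technique: kinetic Fluo4 calcium fluorescence; evaluation: integrated baseline-normalised fluorescence ratio, converted to per-well B score; controls: buffer (low) and maximal DAMGO (high)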
Starred values were filed as active, the others as inactive; i = inactive; · = no result shown. Only some compounds are listed: those with a hit (about 2.3% of all), similar ones and a draw of the others.

SMILES	TRPC6 inh	TRPC4 PAM	TRPC4 block	Yeast superoxide	TRPC6 activator	TRPC4 agonist
CCN1CCCC1CNS(=O)(=O)c1ccc(Br)cc1 (centres undefined)	i	i	i	98.4	i	i
COC(=O)NCC(c1ccc2c(c1)OCO2)N1CCN(c2ccc(OC)cc2)CC1 (centres undefined)	i	i	i	94.4	i	67*
CCOC(=O)N1CCN(C(=O)COC(=O)c2oc3ccc(OC)cc3c2C)CC1	i	i	i	118.8	i	i
CC(C)=C1C2C=CC1C(C(=O)Nc1cccc(C)c1)C2C(=O)O (centres undefined)	i	i	i	87.5	i	i
COc1cc(C(=O)N2CCN(C(=O)COc3ccc4ccccc4c3)CC2)cc(OC)c1OC	i	i	i	104.7	i	i
Cc1cccn2c(=O)c3cc(C(=O)N(C)C)n(C)c3nc12	i	25*	i	103.1	i	i
CCCC(=O)c1ccc(N2CCN(C(=O)c3ccccc3)CC2)c(F)c1	i	i	i	104.1	i	i
CCOC(=O)N1CCN(C(=O)C(=O)Nc2sc3c(c2C(N)=O)CC(C)(C)OC3)CC1	i	i	i	101.2	i	i
COc1cc(OC)c(OC)cc1CCC(C)NCCC(c1ccccc1)c1ccccc1 (centres undefined)	i	i	i	109.8	i	87*
CCN(CC)C(=O)c1ccc2nc(-c3ccccc3)c(-c3ccccc3)nc2c1	i	i	i	109.7	i	i
CCCCNC(=O)c1cc2c(=O)n3cccc(C)c3nc2n(Cc2ccccc2)c1=N	i	i	i	105.2	i	i
CCCn1c(N2CCN(CC(=O)c3c[nH]c4ccccc34)CC2)nc2c1c(=O)[nH]c(=O)n2C	i	i	i	100.8	i	i
Cc1cc(C)c(C(=O)c2ccc(C(=O)N3CCCCC3)cc2)c(C)c1	i	16*	i	100.8	i	i
Clc1ccccc1CSc1nc2ccncc2[nH]1	i	i	-6*	89.5	i	i
Cc1ccccc1-n1nnnc1SCC(=O)Nc1ccc(N2CCN(C)CC2)cc1	i	i	i	83.7	i	i
Cc1cc(C(C)(C)C)cc(S(=O)(=O)Nc2cccc(C(=O)O)c2)c1C	i	16*	i	113.0	i	i
O=C(CN1CCN(c2ncc(C(F)(F)F)cc2Cl)CC1)N1CCN(c2ncc(C(F)(F)F)cc2Cl)CC1	i	i	i	102.0	i	93*
Cc1cc(OCC(O)CN)ccc1Cl (centres undefined)	i	i	i	71.0	i	143*
CCc1nnc(NS(=O)(=O)c2ccc(NC(=S)Nc3ccc(F)cc3)cc2)s1	i	i	i	95.1	i	i
OCCC1CN(Cc2nc3ccccc3s2)CCN1CCc1ccccc1 (centres undefined)	i	i	i	91.0	i	60*
O=C(O)C1CCCCC1C(=O)NCCc1ccc(F)cc1 (centres undefined)	i	10*	i	105.3	i	i
OCCN1CCN(C2CCC(c3ccc(F)cc3)c3ccc(F)cc32)CC1 (centres undefined)	i	13*	i	102.8	i	i
COc1ccc(-n2c(-c3ccc(Br)cc3)n[nH]c2=S)cc1	i	i	i	107.5	i	i
CN(C)C(CNC(=O)c1ccc2nc[nH]c2c1)c1ccccc1 (centres undefined)	i	i	i	104.3	i	142*
CCOC(=O)c1ccc(S(=O)(=O)NNS(=O)(=O)c2ccc(C)cc2)cc1	i	i	i	90.3	i	i
Cc1cc(OCCn2ccnc2)cc(C)c1Cl	i	i	i	100.0	i	129*
Cc1cc(N2O[C@]34C=C[C@]25C[C@@H](O)CC[C@]5(C)C3CC[C@]2(C)[C@@H]([C@H](C)/C=C/[C@H](C)C(C)C)CC[C@H]24)no1 (some centres undefined)	·	·	·	56.9*	·	·
CCOC(=O)N1CCN(CC(O)COc2c(C)cccc2C)CC1 (centres undefined)	i	i	i	94.6	i	i
